Calls of active or inactive are those of the source. No cut-off for these calls is given here.
Legend:
Plasmodium falciparum [1] = assay: Antiplasmodial activity against chloroquine-sensitive Plasmodium falciparum D6 in human erythrocyte after 72 hrs by SYBR Green I assay; assay type: functional, organism-based; details: D6, 72 h
Outline: (§1)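 Asynchronous parasites grown in human erythrocytes at 2% hematocrit in RPMI 1640 with 0.5% Albumax, 45 μg/L hypoxanthine, 50 μg/L gentamicin. Samples (10 mM stock in sterile water) serially diluted in medium, quadruplicate wells at 0.2% parasitemia, 2% hematocrit; 72 h at 37 °C. Lysis buffer with SYBR Green I added, 1 h rt dark, fluorescence ex 497/em 520 nm; IC50 by nonlinear regression of logistic dose–response curves.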

Plasmodium falciparum [2] = assay: Antiplasmodial activity against chloroquine-resistant Plasmodium falciparum 7G8 in human erythrocyte after 72 hrs by SYBR Green I assay; assay type: functional, organism-based; details: 7G8, 72 h; outline: as §1
Plasmodium falciparum [3] = assay: Antiplasmodial activity against chloroquine-resistant Plasmodium falciparum Dd2 in human erythrocyte after 72 hrs by SYBR Green I assay; assay type: functional, organism-based; details: Dd2, 72 h; outline: as §1
MDA-MB-231 = assay: Cytotoxicity against human MDA-MB-231 cells at 1 uM after 24 hrs by MTT assay; assay type: functional, cell-based
Outline: (§2)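 MTT viability assay; cells seeded at 3000 per well the day before treatment, kept under standard growth conditions. Compounds dissolved in 100% DMSO (stored −20 °C), final DMSO at most 0.1%. Viability relative to vehicle-treated cells set as 100%; coibamide A (30 nM) as control cancer cell toxin.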

SK-OV-3 = assay: Cytotoxicity against human SKOV3 cells at 1 uM after 24 hrs by MTT assay; assay type: functional, cell-based; outline: as §2
NCI-H460 = assay: Cytotoxicity against human NCI-H460 cells at 1 uM after 24 hrs by MTT assay; assay type: functional, cell-based; outline: as §2
SF-295 = assay: Cytotoxicity against human SF295 cells at 1 uM after 24 hrs by MTT assay; assay type: functional, cell-based; outline: as §2

SMILES | IC50 (Plasmodium falciparum [1]) | IC50 (Plasmodium falciparum [2]) | IC50 (Plasmodium falciparum [3]) | Activity (MDA-MB-231) | Activity (SK-OV-3) | Activity (NCI-H460) | Activity (SF-295)
C#CCCC[C@H]1NC(=O)[C@H](C(C)C)N(C)C(=O)[C@H](C(C)C)NC(=O)[C@@H](C)N(C)C(=O)[C@@H]2CCCN2C(=O)[C@H]([C@H](C)CC)NC(=O)[C@H](C(C)C)N(C)C(=O)[C@H](C(C)C)NC(=O)[C@H](C)N(C)C(=O)[C@H](C(C)C)OC(=O)[C@H]1C | 0.22 µM | 0.7 µM | 0.23 µM |  |  |  | 
C#CCCC[C@H]1NC(=O)[C@H](C(C)C)N(C)C(=O)[C@H](C)NC(=O)[C@H](CC(C)C)N(C)C(=O)[C@@H]2CCCN2C(=O)[C@H]([C@H](C)CC)NC(=O)[C@H](C(C)C)N(C)C(=O)[C@H]([C@H](C)CC)NC(=O)[C@@H](C)N(C)C(=O)[C@H](C(C)C)OC(=O)[C@H]1C | 0.57 µM | 1.1 µM | 1 µM | inactive | inactive | inactive | inactive

Reference: ChEMBL document CHEMBL3576798, “Depsipeptide companeramides from a Panamanian marine cyanobacterium associated with the coibamide producer” (J Nat Prod, 2015)
